This is an account of results in ChEMBL document CHEMBL4513216, “Probing the Open Global Health Chemical Diversity Library for Multistage-Active Starting Points for Next-Generation Antimalarials” (ACS Infect Dis, 2020).

Each structure is given as a SMILES string.

The data set is described as follows: Toxicity liver stage against HepG2, at 10uM. Format: cell-based. Details: test concentration 10 uM, cell line HepG2-A16-CD81EGFP. The following applies: human, HepG2-A16-CD81EGFP cells; read-out: INHIBITION
The essentials: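 Uninfected HepG2-A16-CD81EGFP cells, 3 × 10^3 per well, 1536-well, plated on prespotted compound at 10 μM final, parasite-free screening media added to match infected plates; puromycin 10 μM positive, DMSO 0.5% negative; run in parallel with 48 h PbLuc assay at 37 °C, 5% CO2; viability by CellTiter-Glo luminescence, normalized to controls.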
On to `CCc1c(C)nc(SCc2ccccn2)[nH]c1=O`, for which the cytotoxicity at 10 µM was found to be 9.56%.
With `COCc1cc(CC2(NCc3ccccc3Cl)COC2)no1`, the cytotoxicity at 10 µM was -9.09%.
On to `CC(C)(C)c1c[nH]c([C@@H]2COCCN2C2CCNCC2)n1`, for which the cytotoxicity at 10 µM stood at 6.07%.
The result for `O=C1CO[C@H]2CN(Cc3ccc4c(c3)OCO4)C[C@H]2N1` reads 0.801%; that for `COc1ccc(CN2CCCC2c2cccc(F)c2)c(OC)c1OC` (configuration not stated), 3.48%.
As to `COc1ccc(Cl)cc1NCc1nc2[nH]c(C)c(C)c(=O)n2n1`, the cytotoxicity at 10 µM is 0.308%.
The result for `COc1ccccc1CN1CC(OC)CN(C(=O)OCC(C)C)CC1=O` (configuration not stated) reads -12%; that for `COC1CCN(C(=O)NCC(N)=O)CC(=O)N(C)c2ccccc21` (configuration not stated), 4.79%; that for `Cc1nc2oc(C(=O)N3CCCC3)c(N)c2c2c1CCCC2`, -6.95%.
As for `CN1C(=O)CCc2cc(NC(=O)C3CCCC3)ccc21`, the cytotoxicity at 10 µM was -9.79%.
`Cc1cc(CNC(=O)COc2ccccc2F)c(C)o1`: the cytotoxicity at 10 µM was -2.33%.
As for `CN1C(=O)CCC12CCN(Cc1ccco1)CC2`, the cytotoxicity at 10 µM came to 1.61%.
In the case of `CC(C)COCC1CN(Cc2ccsc2)Cc2ncn(C)c21` (configuration not stated) it was 6.61%; in that of `O=C(C1CC=CC1)N1CCc2ncnc(-c3ccncc3)c2CC1`, 2.31%.
The result for `COCC(C)NC(=O)c1cn(C(C)(C)C)c2ncccc12` (configuration not stated) reads 2.69%; that for `CCOCCNS(=O)(=O)c1cc(C)c2nc(O)cc(C)c2c1`, -4.77%; that for `CCc1nnc(SCc2nonc2C)n1C1CC1`, 0.649%.
The result for `CC(C)C(=O)N1CCCC(Cc2cccnc2)C1` (configuration not stated) reads -1.55%; that for `O[C@@H]1C[C@H]2CN(CC3CCCCC3)[C@H](Cc3ccccc3)CN2C1`, 0.13%; that for `Cc1ocnc1C(=O)N(C)[C@@H]1CC[C@@H](Oc2ccccc2)[C@@H]1O`, -0.658%.
Take `Cc1nn(C)cc1S(=O)(=O)N[C@@H]1CC[C@@H](n2ccnc2C)[C@@H]1O`: the cytotoxicity at 10 µM is -3.43%.
As to `CO[C@H]1CN(C(=O)c2cn3cc(C)ccc3n2)CC[C@@]12CCCO2`, the cytotoxicity at 10 µM came to 3.6%.
`Cc1cccc(-c2nccnc2C2CCCN(C)C2)c1` (configuration not stated): the cytotoxicity at 10 µM worked out at 0.83%.
In the case of `CNc1cccc(CC2COCCN(C(=O)c3cncs3)C2)n1` (configuration not stated) it was 6.42%.
The result for `CS(=O)(=O)NC(=O)c1ccn(-c2cccc(Br)c2)n1` reads -3.64%; that for `Cc1ccc(CNC(=O)CN(CCC(N)=O)c2ccc(F)cc2)cc1`, -2.62%; that for `Oc1c(F)cc(CNc2cccc(-c3nnc[nH]3)c2)cc1F`, -44.2%.
The result for `Cc1cc(NC(=O)NCCC(=O)N2CCCc3ccccc32)no1` reads -5.96%; that for `CCc1ccc(CNC(=O)CCNc2ncccn2)s1`, 3.73%; that for `CN(C)C1Cc2ccccc2N(S(=O)(=O)c2ccc(C#N)cc2)C1` (configuration not stated), 2.91%.
For the molecule `CS(=O)(=O)NC1CCCN(Cc2ccc(OCc3ccccn3)cc2)C1` (configuration not stated), the cytotoxicity at 10 µM came to 1.8%.
With `CS(=O)(=O)NC1CCCN(Cc2ccccn2)C1` (configuration not stated), the cytotoxicity at 10 µM was found to be 4.74%.
The result for `COC(=O)CCNC(=O)c1cc(Br)c2c(c1)OCCO2` reads 11%; that for `Cc1cc2n(n1)CC(CNC1CCN(Cc3ccncc3)CC1)CN2` (configuration not stated), 1.78%; that for `Cn1cc(-c2nc(CN3CCn4c(nnc4C4CC4)C3)cs2)cn1`, -1.07%.
The result for `Cc1ccc(C(=O)NC2CCOc3ccccc32)cc1S(C)(=O)=O` (configuration not stated) reads -3.83%; that for `COc1ccc(-c2cnc(CN3CCCC3Cn3cncn3)o2)cc1` (configuration not stated), 3.41%.
For `CCN(C(c1ccc(OC)cc1)c1cccnc1)S(C)(=O)=O` (configuration not stated), the cytotoxicity at 10 µM was 9.62%.
For the molecule `Cc1ccc(Br)c(S(=O)(=O)NCc2cnn(C)c2)c1`, the cytotoxicity at 10 µM was 6.95%.
As to `O=S(=O)(NCc1cccnc1OC1CCCC1)N1CCOCC1`, the cytotoxicity at 10 µM turned out to be 1.46%.
With `CC(C)c1nc(S(=O)(=O)N2CCSc3ccccc32)c[nH]1`, the cytotoxicity at 10 µM amounted to 2.7%.
For `N#Cc1ccc(N2CCN(c3cnccn3)CC2)cc1C(F)(F)F`, the cytotoxicity at 10 µM was 38.6%.
In the case of `Cn1cc(S(=O)(=O)NCCc2nnc3ccccn23)cn1` it was 8.43%; in that of `CSC1(CNC(=O)NC(C)c2ccc(F)cc2)CCOCC1` (configuration not stated), 6.88%; in that of `COc1cccc(CNCc2cccnc2-n2cccn2)c1OC`, 2.86%.
The result for `COc1cccc(NC(=O)NC2(c3noc(CN(C)C)n3)CCCC2)c1` reads 2.6%.
In the case of `CSc1ccc(OCCN2CCNC(=O)C2C)cc1` (configuration not stated) it was 8.57%; in that of `Cc1cc(=O)n2nc(Oc3ccc(Cl)c(C)c3)sc2n1`, -19%; in that of `CNC(=O)NCC(CO)Cc1ccccc1OC(F)(F)F` (configuration not stated), 5.97%.
With `CC(=O)N1CCC2(CCN(C(=O)c3ccc(C)c(C(F)(F)F)c3)CC2)C1`, the cytotoxicity at 10 µM amounted to 3.73%.
In the case of `CCc1ncc(-c2nccn2-c2cccc(CC(=O)O)c2)cn1` it was 10.2%; in that of `CN1CC2(CCCN(C(=O)Cc3cccc(O)c3)C2)OC1=O` (configuration not stated), 4.61%.
With `O=C(c1ccc(-c2nc[nH]n2)cc1)N1CC[C@H](CO)[C@@H](O)C1`, the cytotoxicity at 10 µM stood at 0.466%.
For `O=C(CCc1cn[nH]c1)N1C[C@@H](CN2CCOCC2)C[C@H](CO)C1`, the cytotoxicity at 10 µM is 3.13%.
In the case of `CS(=O)(=O)c1cnc(C2CCCC2)nc1C1CCCNC1` (configuration not stated), the cytotoxicity at 10 µM is -6.35%.
In the case of `COCCN(CC1CC1)c1nc(CCN)nc2ccccc12` it was 9.22%; in that of `CN(CCc1ccccn1)C(=O)CCC1CCCN(c2ncccn2)C1` (configuration not stated), 1.64%; in that of `Cc1ccsc1[C@@H]1CCN(C(=O)c2ccc(-c3cc[nH]n3)cc2)C[C@H]1O`, 4.28%.
As for `CN(CCN1CCCCCC1)C(=O)c1cc(CN2CCCC(O)C2)on1` (configuration not stated), the cytotoxicity at 10 µM is -0.641%.
As for `CCCN(Cc1nccn1C)C(=O)C(CC)Nc1cccc(OC)c1` (configuration not stated), the cytotoxicity at 10 µM was found to be 0.417%.
As to `CC1CCc2n[nH]c(C(=O)N3CCc4c(nc(N(C)C)[nH]c4=O)C3)c2C1` (configuration not stated), the cytotoxicity at 10 µM was 21.4%.
`Cc1nc(N(C)CCCc2nccn2C)c2c(C)nn(C)c2n1`: the cytotoxicity at 10 µM was determined as 5.84%.
As to `CCCn1cnnc1CN(C)C(=O)CCC(=O)Nc1cc(C)ccc1F`, the cytotoxicity at 10 µM turned out to be 16.1%.
The result for `Cc1cc2cccc(NC(=O)N3CCC(N4CCSCC4)CC3)c2o1` reads -3.25%.
The result for `COCCCN1C(=O)CC[C@H]2CN(Cc3ccc4occc4c3)CC[C@H]21` reads 8.98%.
The result for `O=C(N[C@H]1CN(C2CCOCC2)C[C@@H]1C1CC1)c1ccon1` reads 5.21%; that for `COc1ccc(F)cc1CN1CCC(O)(CN2CCCCC2)C1` (configuration not stated), -12%; that for `CCc1cc(N[C@H](C(N)=O)C(C)C)n2nc(C)c(C)c2n1`, 5.88%.
As for `CCCc1nc(C(=O)NC(COC)c2ccnn2C)cs1` (configuration not stated), the cytotoxicity at 10 µM was -2.37%.
As for `Cc1cccnc1CC(C)N(C)C(=O)c1cccs1` (configuration not stated), the cytotoxicity at 10 µM is -1.02%.
In the case of `Cn1ccnc1CN1CCC(c2nnc(Cn3cccn3)n2C)CC1` it was 17.4%; in that of `Cc1cccc(C)c1NC(=O)c1cccc(N(C)S(C)(=O)=O)c1C`, 3.03%; in that of `CCCc1cc(=O)[nH]c(-c2ccccc2CN(C)CCn2cccn2)n1`, -1.41%.
In the case of `O=C(CCn1cncn1)N1CC[C@@H](c2ccc3ccccc3c2)[C@H](O)C1` it was -5.16%; in that of `COc1cccc(N2CCN(C(=O)CCO)CC2=O)c1`, 3.75%; in that of `CC(c1cc(F)ccc1F)N(C)Cc1nc2c(cnn2C)c(=O)[nH]1` (configuration not stated), -7.8%.
The result for `c1ccc2oc(CN3CCCC(Cn4cncn4)C3)nc2c1` (configuration not stated) reads -7.3%; that for `Cc1nc(C)n(C2CCCN(C(=O)c3ccc(O)nc3)C2)n1` (configuration not stated), -1.95%.
In the case of `CCn1ccnc1CN1CCCN(C(=O)c2ccsc2)CC1`, the cytotoxicity at 10 µM is -6.63%.
In the case of `Cc1cc(C)n(CC2CN(Cc3cc(C)on3)CCO2)n1` (configuration not stated) it was -9.71%; in that of `COC(=O)c1cccn1C1CCN(C(=O)c2cc(C)ccc2O)CC1`, -3.22%.
In the case of `CN(CC(=O)N1CCC(C(O)c2ccccc2)CC1)c1cnccn1` (configuration not stated) it was -2.9%.
`CC(O)CN1CCN(C(=O)c2ccc(Br)o2)CC1` (configuration not stated): the cytotoxicity at 10 µM was -8.6%.
As to `CCCc1noc(CN2CCCC2c2ccsc2)n1` (configuration not stated), the cytotoxicity at 10 µM is -18.8%.
In the case of `COc1c(C2CCCN2C(=O)Cc2c(C)noc2C)c(C)nn1C` (configuration not stated) it was -12.9%; in that of `Fc1cccc(-c2nc(CN3CCn4c(nnc4C4CC4)C3)co2)c1`, 4.4%; in that of `COc1c(C2CCCN2C(=O)c2cncnc2C)c(C)nn1C` (configuration not stated), -6.19%.
In the case of `CNC(=O)C1(N2CCC[C@H]2C(=O)NC2CC2)CCCCC1` it was -1.69%.
In the case of `CN(C)S(=O)(=O)c1ccc(-c2nc(C#N)c(NC(C)(C)C)o2)o1` it was -12.3%; in that of `CN1C(Cn2cccn2)C[C@@H]2CN(C(=O)c3cccc(C#N)c3)CC[C@@H]21` (some centres not stated), 3.1%.
For `O=C1CC2(CNCCN(C(=O)Nc3ccccc3)C2)CN1` (configuration not stated), the cytotoxicity at 10 µM came out at 2.23%.
In the case of `CC(=O)N1CCN(Cc2ccsc2)CC2(CC(=O)N(C)C2)C1` (configuration not stated) it was -1.27%.
In the case of `CNc1cc(C2CCCNC2)nc(C)n1` (configuration not stated) it was 8.37%; in that of `c1cc(CNCc2ccc(Cn3cncn3)cc2)c2c(c1)OCCO2`, 0.585%; in that of `O=C(C1CCCC1)N1C[C@@H]2CCN(c3cnccn3)C[C@@H]2C1`, 3.44%.
The result for `N#CC1Sc2nnc(-c3ccccc3Br)n2N=C1N` (configuration not stated) reads -4.81%.
Take `COCCN1C(=O)[C@@H]2CC[C@H]1CN(Cc1nnc(C3CC3)o1)C2`: the cytotoxicity at 10 µM came to 11.6%.
